TRPC4 inh = blocks the mouse TRPC4 cation channel | Q9QUQ5 | 0.39% of 300,000 active | HEK293 TRPC4beta/mu-opioid, DAMGO-evoked Fluo4 calcium flux; hits give low values | B-score at 10 µM | AID 2247;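 active = B-score over 3 SD under the library average, no early fluorescence shift, positive overall ratio signal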
Target sequence (Q9QUQ5 whole entry, looked up): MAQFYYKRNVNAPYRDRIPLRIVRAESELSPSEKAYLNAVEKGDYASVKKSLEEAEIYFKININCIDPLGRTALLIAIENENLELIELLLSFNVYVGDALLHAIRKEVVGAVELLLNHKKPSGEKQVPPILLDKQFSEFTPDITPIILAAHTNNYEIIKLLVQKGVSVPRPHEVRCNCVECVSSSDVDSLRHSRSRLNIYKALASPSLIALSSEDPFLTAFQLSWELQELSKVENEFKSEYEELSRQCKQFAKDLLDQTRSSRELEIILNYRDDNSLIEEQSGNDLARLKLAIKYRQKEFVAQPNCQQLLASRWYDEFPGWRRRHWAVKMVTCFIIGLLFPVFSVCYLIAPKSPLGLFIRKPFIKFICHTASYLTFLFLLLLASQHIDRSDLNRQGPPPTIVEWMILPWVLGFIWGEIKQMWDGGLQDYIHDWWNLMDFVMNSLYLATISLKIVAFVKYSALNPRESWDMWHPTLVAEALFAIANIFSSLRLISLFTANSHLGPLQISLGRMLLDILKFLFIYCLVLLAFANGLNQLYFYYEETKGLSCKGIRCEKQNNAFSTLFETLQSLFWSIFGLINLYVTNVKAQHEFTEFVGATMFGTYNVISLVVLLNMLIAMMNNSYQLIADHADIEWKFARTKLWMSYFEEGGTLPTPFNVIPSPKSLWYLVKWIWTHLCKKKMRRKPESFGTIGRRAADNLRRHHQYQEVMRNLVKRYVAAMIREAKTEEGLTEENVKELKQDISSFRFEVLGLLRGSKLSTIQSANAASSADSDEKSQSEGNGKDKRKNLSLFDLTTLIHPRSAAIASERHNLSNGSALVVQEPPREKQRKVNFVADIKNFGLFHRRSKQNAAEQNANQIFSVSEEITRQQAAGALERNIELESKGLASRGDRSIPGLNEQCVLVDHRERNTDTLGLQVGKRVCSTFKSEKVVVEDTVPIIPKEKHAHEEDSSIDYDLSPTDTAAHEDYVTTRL
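Assay system: HEK293 cells with stable TRPC4beta plus mu-opioid receptor expression; Probe or stimulus: DAMGO in two steps, submaximal then maximal; Dosing: single-point compound dosing; Measured by: Fluo4 calcium-dye fluorescence, kinetic read; Read-out basis: B score from integrated Fluo4 fluorescence ratio.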
TRPC6 act = activates the mouse TRPC6 cation channel | HEK293-TRPC6 membrane potential dye fluorescence; hits give high values | B-score at 10 µM | 0.13% of 310,000 active;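 active = B-score of the integrated fluorescence ratio above library mean plus 3 SD, and starting fluorescence ratio within library mean plus 5 SD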;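 also: higher score means more depolarization so channel activation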
TRPC6 inh = inhibitors of mouse TRPC6 channel. Q61143. HEK293-TRPC6, membrane potential dye, ACh-evoked depolarization; hits give low values. B-score at 10 µM. 1.1% of 310,000 active. AID 2553;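 active = B-score under library mean minus 3 SD, initial fluorescence not abnormally high, positive integrated signal ratio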;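 also: B-score derived from integrated fluorescence ratio over the kinetic read; more negative B-score means stronger inhibition of depolarization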
TRPC4 act = opens the mouse TRPC4 cation channel; Q9QUQ5; HEK293 TRPC4beta/mu-opioid, Fluo4 calcium fluorescence; hits give high values; B-score at 10 µM; 0.49% of 310,000 active; AID 2237;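 active = B-score above 5 SD of library B-scores, and initial fluorescence ratio not above library mean plus 5 SD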;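 also: positive B-score marks a calcium rise read as TRPC4 activation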
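Material: TRPC4beta and mu-opioid receptor HEK293 stable cells | Incubation: 45 min room-temperature Fluo4 loading, 110 s read | Detection: Kinetic Fluo4 calcium fluorescence | Measure: Integrated baseline-normalised fluorescence ratio, converted to per-well B score | Benchmarks: Low control buffer alone, high control maximal DAMGO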
TRPC4 PAM = allosteric potentiators of mouse TRPC4 channel; HEK293 TRPC4beta/mu-opioid, DAMGO EC20, Fluo-4 Ca2+ flux; hits give high values; B-score at 10 µM; 0.42% of 310,000 active;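 active = B-score of calcium response area above 5 SD of library B-scores, with initial fluorescence ratio within 5 SD of library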;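 also: B-score of integrated fluorescence ratio over time as area under calcium response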
TRPC4 sel inh 2 = mouse TRPC4 off-target activity of TRPC6 inhibitors, second screen. shares compounds with TRPC6 inh. HEK293 TRPC4/MOR, membrane potential dye fluorescence; channel activated by saturating DAMGO dose. inhibition, % at 10 µM. 42% of 920 active. AID 2776;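 active = compounds whose fluorescence signal differed from control wells by over 3 SD, either direction, in both duplicate plates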
TRPC4 spec = tests whether TRPC6 inhibitors also affect mouse TRPC4; shares compounds with TRPC6 inh; HEK293 TRPC4/mu-opioid, membrane potential fluorescence; activity change, negative = inhibition, % at 10 µM; 61% of 920 active; AID 2777;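 active = rise or fall in signal beyond 3 SD of buffer-only wells in both replicate plates, either sign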;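 also: integrated kinetic ratio of fluorescence range over baseline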
HEK293 MPD ctr 2-1 = second counter-screen for TRPC6 inhibitors: parental HEK293 cells; parental HEK293 membrane potential dye fluorescence; maximal acetylcholine challenge after compound addition; signal change vs control, % at 10 µM; shares compounds with TRPC6 inh; 31% of 920 active;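 active = membrane potential signal moving either way by over 3 SD of the maximum-effect control, in both duplicate plates, meaning non-specific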
HEK293 MPD ctr-1 = counter-screen for TRPC6 inhibitors: effect in parental HEK293 cells. shares compounds with TRPC6 inh. parental HEK293 membrane potential dye fluorescence. membrane potential signal change, % at 10 µM. 60% of 920 active. AID 2780;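 active = membrane potential signal shifting up or down by more than 3 SD of buffer-only wells, on both duplicate plates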
HEK293 MPD ctr-2 = parental HEK293 nonspecific activity of TRPC6 modulators; shares compounds with TRPC6 inh; membrane potential dye fluorescence; membrane potential signal change, % at 10 µM; 51% of 2,400 active; AID 488924;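 active = membrane potential signal moves up or down beyond 5 SD from buffer-only wells, on both duplicate plates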
HEK293 MPD ctr 2-2 = parental HEK293 nonspecific activity of TRPC6 modulators, second screen; AID 488926; 14% of 2,400 active; inhibition, % at 10 µM; membrane potential dye fluorescence; after compound, maximal acetylcholine stimulation; shares compounds with TRPC6 inh;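 active = membrane potential signal drops by more than 5 SD from the mean control signal, in both duplicate plates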;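 also: plate controls were acetylcholine ECmax control wells for no effect and buffer only wells for full effect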
TRPC4 ctr mod = selectivity of TRPC6 modulators against mouse TRPC4; shares compounds with TRPC6 inh; HEK293 TRPC4/mu-opioid, membrane potential fluorescence; percent change from control (negative = decrease, positive = increase), % at 10 µM; 69% of 2,400 active;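 active = membrane potential signal moved up or down beyond 5 SD of buffer control wells, in both duplicate plates, actives on both sides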;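 also: plate controls were assay buffer wells for no effect and DAMGO maximal-effect wells for full effect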
TRPC4 ctr inh 2 = mouse TRPC4 off-target activity of TRPC6 modulators, second screen | shares compounds with TRPC6 inh | HEK293 TRPC4/mu-opioid, membrane potential dye fluorescence; stimulated with maximal-effect DAMGO | inhibition, % at 10 µM | 55% of 2,400 active | AID 488928;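 active = drop in membrane potential signal beyond 5 SD of the control wells in both duplicate plates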;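 also: TRPC4 counter screen for TRPC6 hits run under conditions tuned for TRPC6 not TRPC4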
TRPC6 block conf = confirmation of mouse TRPC6 inhibitors | shares compounds with TRPC6 inh | HEK293-TRPC6, membrane potential dye, ACh-evoked depolarization | inhibition, % at 10 µM | 43% of 3,300 active | AID 488960;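 active = fluorescence ratio falls more than 5 SD below the full-stimulation control mean, in both duplicate runs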;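 also: integrated fluorescence ratio of peak minus minimum over baseline after agonist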
TRPC6 act confirm = mouse TRPC6 activator confirmation; shares compounds with TRPC6 inh; HEK293-TRPC6 membrane potential dye fluorescence, FDSS; AID 488961; 11% of 2,800 active; activation, % at 10 µM;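 active = ratio signal rise beyond 5 SD above unstimulated control wells' mean, seen in both duplicate runs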;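 also: plate controls were buffer EC0 wells for no effect and acetylcholine ECmax response for full effect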
Starred values were filed as active, the others as inactive; i = inactive; x = not tested or not shown. Only some compounds are listed: those with a hit (about 2.3% of all), similar ones and a draw of the others.

SMILES | TRPC4 inh | TRPC6 act | TRPC6 inh | TRPC4 act | TRPC4 PAM | HEK293 MPD ctr-2 | HEK293 MPD ctr 2-2 | TRPC4 ctr mod | TRPC4 ctr inh 2 | TRPC6 block conf | TRPC6 act confirm | others
O=C(C1CCN(S(=O)(=O)c2ccc(Cl)cc2)CC1)N1CCC1 | i | i | i | i | i | x | x | x | x | x | x
CC(C)C(NC(=O)c1ccco1)C(=O)NCC(c1ccco1)N(C)C (stereo not given) | i | i | i | i | i | x | x | x | x | x | x
Cc1ccc(S(=O)(=O)N(CC(=O)Nc2ccc(C(N)=O)cc2)C(=O)N2CCN(C)CC2)cc1 | i | i | i | i | i | x | x | x | x | x | x
COc1ccccc1CCN1CCCC(CN(C)C(=O)CCC(N)=O)C1 (stereo not given) | i | i | i | i | i | x | x | x | x | x | x
Nc1c(C(=O)N2CCOCC2)oc2ccccc12 | i | i | -5.4* | i | i | i | i | i | i | i | i
COc1ccc(S(=O)(=O)N2CCCCCC2)cc1C(=O)N1CCN(c2ccccc2O)CC1 | i | i | i | i | i | x | x | x | x | x | x
CN(C)CCn1c(C(=O)Nc2ccccc2)cc2ccccc21 | i | i | -7.8* | i | i | x | x | x | x | i | i | TRPC4 sel inh 2=48%*;TRPC4 spec=-17%*;HEK293 MPD ctr 2-1=i;HEK293 MPD ctr-1=-235%*
Cc1ccc(-c2csc(NC(=O)/C=C/c3ccco3)c2C(=O)O)cc1 | i | i | -5.2* | i | i | i | i | i | i | i | i
O=C(O)COc1ccc(/C=C/c2nc3ccc([N+](=O)[O-])cc3s2)cc1 | i | i | -8.5* | i | i | x | x | x | x | i | i | TRPC4 sel inh 2=i;TRPC4 spec=-30%*;HEK293 MPD ctr 2-1=i;HEK293 MPD ctr-1=-426%*
COc1ccc(-c2nnc(NC(=O)C3=COCCO3)o2)cc1 | i | i | i | i | i | x | x | x | x | x | x
Nc1cc(=O)[nH]c(=O)n1Cc1ccco1 | i | i | -5.3* | i | i | i | i | i | i | i | i
COCCNC(=O)CCSc1nc(-c2ccc(OC)cc2)cc(C(F)(F)F)n1 | i | i | -5.6* | i | i | i | i | i | i | i | i
COC(=O)c1ccc(C)c(NC(=O)c2ccc(CN3CCc4ccccc4C3)cc2)c1 | i | i | i | i | i | x | x | x | x | x | x
COC(=O)CN1C(=S)N(c2ccc(Cl)cc2)C(=O)C1CC(=O)Nc1ccc(F)cc1 (stereo not given) | i | i | i | i | i | x | x | x | x | x | x
Cc1cc(C)c(OCCCNC2CCCC2)c(Br)c1 | i | 12* | -5.4* | i | i | 201%* | i | 43%* | 54%* | i | 94%*
COc1cccc(N2CCN(C3CCCC(C)C3)CC2)c1 (stereo not given) | i | i | -5.8* | i | i | 184%* | i | 38%* | 48%* | i | x
C=CCc1ccccc1OCC(O)CN1CCN(c2ccccc2F)CC1 (stereo not given) | i | i | i | i | i | x | x | x | x | x | x
CCN(CC)CCN1C(=O)c2cccc3cc(N)cc(c23)C1=O | i | i | -5.5* | i | i | 531%* | i | -32%* | 61%* | 48%* | i
COC(=O)C(NC(=O)c1ccc(C)cc1)(Nc1cccc(C)n1)C(F)(F)F (stereo not given) | i | i | -7.2* | i | i | x | x | x | x | 63%* | x | TRPC4 sel inh 2=i;TRPC4 spec=i;HEK293 MPD ctr 2-1=i;HEK293 MPD ctr-1=i
CCN(CC)CCN1C(=O)c2ccccc2NC1c1ccc(Br)cc1 (stereo not given) | i | i | -6.7* | i | i | i | i | 18%* | 42%* | i | x
CCOc1ccc(CCNC(=O)C2CCCN(c3nnc(-n4cccc4)s3)C2)cc1OCC (stereo not given) | i | i | -5.5* | i | i | i | i | i | i | i | i
COc1ccc(/C=C2\SC(=NCc3ccccc3)NC2=O)cc1 | i | i | -6.2* | i | i | i | i | i | i | i | i
CC(C)c1nnc(NC(=O)CCC(=O)N2CCC(Cc3ccccc3)CC2)s1 | i | i | i | i | i | x | x | x | x | x | x
COC(=O)c1ccccc1NC(=O)NC1CC1 | i | i | i | i | i | x | x | x | x | x | x
O=C(CCn1c(=O)sc2ccccc21)NC1CCCCC1 | i | i | i | i | i | x | x | x | x | x | x

Screening results (PubChem)
